From ChEMBL document CHEMBL4613234, “Auxiliary in vitro and in vivo biological evaluation of hydrogen peroxide sensitive prodrugs of methotrexate and aminopterin for the treatment of rheumatoid arthritis” (Bioorg Med Chem, 2020) come the findings set out here.

Calls of active or inactive are those of the source. Where only a bound is given, the exact number is not on record here.

Data set [1] concerns HeLa. The data set is described as follows: Cytotoxicity against human HeLa cells assessed as reduction in cell viability incubated for 48 hrs in presence of ROS scavenger pyruvate by Alamar blue assay. The format is cell-based. The gist of the method: (§1)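 HL-60, HEK293 and HeLa cells exposed to compound for 48 h with or without pyruvate as ROS scavenger; viability read by Alamar blue; IC50 in nM, mean of at least three replicates ± SEM.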

For data set [2], the system named is HeLa. The data set is described as follows: Cytotoxicity against human HeLa cells assessed as reduction in cell viability incubated for 48 hrs in absence of ROS scavenger pyruvate by Alamar blue assay. In kind it is cell-based. The gist of the method: as §1
The test system of data set [3] is HL-60. In words: Cytotoxicity against human HL60 cells assessed as reduction in cell viability incubated for 48 hrs in absence of ROS scavenger pyruvate by Alamar blue assay. As to conditions: HL-60, 48 h. The format is cell-based. In short, it runs like this: as §1
(The colour change of resazurin is a common sign of viable cells or microbes.)

Data set [4] has as its system HL-60. The data set is described as follows: Cytotoxicity against human HL60 cells assessed reduction in cell viability incubated for 48 hrs in presence of ROS scavenger pyruvate by Alamar blue assay. The format is cell-based. As to conditions: HL-60, 48 h. In short, it runs like this:
as §1

The nature of data set [5]: Toxicity in dark agouti rat model of collagen-induced arthritis assessed as adverse effect at 0.36 mg/kg, ip administered on day 17 and treated until day 31. The format is organism-based. As to conditions: in vivo. The gist of the method:
(§2)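 Collagen-induced arthritis in dark agouti rats given daily i.p. doses from day 17 in 2% (v/v) DMSO vehicle; n = 8 per group. Tolerability followed as average body weight measured three times weekly, plus general health observation; animals removed early for high arthritis score or declining health.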

Data set [6] in a line: Toxicity in dark agouti rat model of collagen-induced arthritis assessed as increase in body weight at 0.36 mg/kg, ip administered on day 17 and treated until day 31. The format is organism-based. To be noted: in vivo. In short, it runs like this:
as §2

The test system of data set [7] is Rattus norvegicus. In words: Antiarthritic activity in dark agouti rat model of collagen-induced arthritis assessed as decrease in disease severity at 0.36 mg/kg, ip administered on day 17 and treated until day 31 by macroscopic observation analysis. The format is functional, organism-based. In short, it runs like this: (§3)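 Dark agouti rats with collagen-induced arthritis; daily i.p. dosing from disease onset (day 17), doses equimolar to 0.3 mg/kg MTX, DMSO kept at 2% (v/v). Arthritis scored macroscopically three times weekly: 1 point per swollen toe, 1 per swollen foot knuckle, 5 for swollen ankle, 0–15 per limb, maximum 60 per rat. n = 8 per group, 10 for vehicle; mean ± SEM.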

Data set [8] is described as follows: Half life in human HEK293 cells in presence of paraquat and absence of ROS scavenger pyruvate. The format is ADME, cell-based.
Data set [9] is described as follows: Toxicity in dark agouti rat model of collagen-induced arthritis assessed as adverse effect at 0.42 mg/kg, ip administered on day 17 and treated until day 31. In kind it is organism-based. As to conditions: in vivo. The gist of the method: as §2
The subject of data set [10] is HL-60. The data set is described as follows: Induction of apoptosis in human HL60 cells assessed as apoptotic cells at 0.1 to 10 uM in absence of ROS scavenger pyruvate by annexin V-FITC/propidium iodide staining based flow cytometry (reference value: 3 %). The format is functional. In short, it runs like this: (§4)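 HL-60 cells in RPMI without pyruvate, treated 48 h at 10, 1 and 0.1 μM (vehicle 0.1% DMSO); annexin V/PI staining, flow cytometry gating singlets, apoptotic fraction taken as P4 + P5 populations; at least triplicates, mean ± SD; two-tailed unpaired t-test, p < 0.05.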
Background: In flow cytometry, cells or beads pass a laser one at a time.

A short description of data set [11]: Half life of compound in culture media in absence of ROS scavenger pyruvate. The format is physicochemical.
The nature of data set [12]: Ratio of IC50 for human HEK293 cells assessed as reduction in cell viability incubated for 48 hrs in presence of ROS scavenger pyruvate by Alamar blue assay to IC50 for human HEK293 cells assessed as reduction in cell viability incubated for 48 hrs in absence of ROS scavenger pyruvate by Alamar blue assay. In kind it is cell-based. As to conditions: read-out: Ratio IC50. In short, it runs like this: (§5)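 Ratio of 48 h Alamar blue IC50 values with versus without pyruvate as ROS scavenger, in HEK293 or HL-60 cells; each IC50 from at least three replicates.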

Data set [13] is described as follows: Ratio of IC50 for human HL60 cells assessed as reduction in cell viability incubated for 48 hrs in presence of ROS scavenger pyruvate by Alamar blue assay to IC50 for human HL60 cells assessed as reduction in cell viability incubated for 48 hrs in absence of ROS scavenger pyruvate by Alamar blue assay. In kind it is cell-based, HL-60. As to conditions: read-out: Ratio IC50. The gist of the method:
as §5

Data set [14] can be described thus: Apparent intrinsic clearance in rat liver microsomes. In kind it is ADME, Microsome. To be noted: read-out: CLH. In short, it runs like this: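 Apparent intrinsic clearance (CL'int, mL/min/kg) determined in pooled rat liver microsomes.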
Data set [15] deals with HEK293. The data set is described as follows: Cytotoxicity against human HEK293 cells assessed as reduction in cell viability incubated for 48 hrs in presence of ROS scavenger pyruvate by Alamar blue assay. In kind it is cell-based. As to conditions: HEK293, 48 h. The gist of the method:
as §1

Data set [16] is described as follows: Prodrug activation in PBS buffer assessed as H2O2-mediated hydrolysis by measuring half life at pH 7.4 measured up to 24 hrs by RP-HPLC/UV analysis. The format is physicochemical. As to conditions: pH 7.4, 24 h.
The test system of data set [17] is Rattus norvegicus. In words: Antiarthritic activity in dark agouti rat model of collagen-induced arthritis assessed as decrease in disease severity at 0.42 mg/kg, ip administered on day 17 and treated until day 31 by macroscopic observation analysis. The format is functional, organism-based. The gist of the method: as §3
The test system of data set [18] is HL-60. The data set is described as follows: Cytotoxicity against human HL60 cells assessed as reduction in cell viability incubated for 48 hrs in presence of ROS scavenger pyruvate by Alamar blue assay relative to parent compound. In kind it is cell-based. As to conditions: hl-60, 48 h.
Data set [19] is described as follows: Half life of compound in PBS buffer. In kind it is physicochemical.
Data set [20] is described as follows: Permeability of compound across artificial lipid/oil/lipid tri-layer membrane by PAMPA assay. A general note: PAMPA measures passive passage across an artificial lipid membrane.
The subject of data set [21] is HEK293. The data set is described as follows: Cytotoxicity against human HEK293 cells assessed as reduction in cell viability incubated for 48 hrs in absence of ROS scavenger pyruvate by Alamar blue assay. The format is cell-based. To be noted: HEK293, 48 h. In short, it runs like this: as §1
Data set [22] can be described thus: Half life in human HEK293 cells in absence of ROS scavenger pyruvate. The format is ADME, cell-based.
Data set [23] is described as follows: Half life in rat plasma. The format is ADME, cell-free. The gist of the method:
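Reconstituted freeze-dried rat plasma diluted 1:1 with PBS to pH 7.4, incubated at 37 °C; half-life determined.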

The subject of data set [24] is HL-60. The data set is described as follows: Induction of apoptosis in human HL60 cells assessed as apoptotic cells at 0.1 uM in absence of ROS scavenger pyruvate by annexin V-FITC/propidium iodide staining based flow cytometry (reference value: 3 %). In kind it is functional. The gist of the method: as §4
Data set [25] is described as follows: Stability of compound in human HEK293 cells preincubated for 24 hrs followed by compound addition and subsequent removal of HEK293 cells in absence of ROS scavenger pyruvate. The format is ADME, cell-based.
Data set [26] in a line: Toxicity in dark agouti rat model of collagen-induced arthritis assessed as increase in body weight at 0.42 mg/kg, ip administered on day 17 and treated until day 31. As to conditions: in vivo. The format is organism-based. The gist of the method: as §2
In data set [27] the test system is Rattus norvegicus. In words: Antiarthritic activity in dark agouti rat model of collagen-induced arthritis assessed as decrease in disease severity at 0.3 mg/kg, ip administered on day 17 and treated until day 31 by macroscopic observation analysis. In kind it is functional, organism-based. The gist of the method: as §3
Data set [28] in a line: Prodrug activation in PBS buffer assessed as H2O2-formation of methotrexate at pH 7.4 measured up to 24 hrs by RP-HPLC/UV analysis. The format is physicochemical. As to conditions: pH 7.4, 24 h.
Data set [29] is described as follows: Toxicity in dark agouti rat model of collagen-induced arthritis assessed as adverse effect at 0.38 mg/kg, ip administered on day 17 and treated until day 31. In kind it is organism-based. As to conditions: in vivo. The gist of the method: as §2
Data set [30] in a line: Toxicity in dark agouti rat model of collagen-induced arthritis assessed as increase in body weight at 0.38 mg/kg, ip administered on day 17 and treated until day 31. The format is organism-based. As to conditions: in vivo. In short, it runs like this:
as §2

Data set [31] has as its system Rattus norvegicus. The data set is described as follows: Antiarthritic activity in dark agouti rat model of collagen-induced arthritis assessed as decrease in disease severity at 0.38 mg/kg, ip administered on day 17 and treated until day 31 by macroscopic observation analysis. The format is functional, organism-based. In short, it runs like this: as §3

As a reminder, the IC50 is the concentration that inhibits the measured activity by half. For the compound `Nc1nc(N)c2nc(CNc3ccc(C(=O)N[C@@H](CCC(=O)O)C(=O)O)cc3)cnc2n1` [AMINOPTERIN], the IC50 came out at 3.6 nM in data set [1], 8.3 nM in data set [2], 2.5 nM in [3] and 3 nM in data set [4].

As to `CN(Cc1cnc2nc(N)nc(N)c2n1)c1ccc(C(=O)N[C@@H](CCC(=O)N2CCSC2=O)C(=O)O)cc1`, the Activity result in data set [5] and in data set [6] was “Non-Toxic” in each case. Also, the IC50 in data set [1] is 207 nM; in data set [2], 164 nM; in data set [3] it was 40 nM; in data set [4] it was 36 nM. In data set [7], the outcome was inactive.

A word on the half-life: it is the time needed for the level to fall by half in the phase considered. One may read the Papp as the rate of passage across a membrane or cell layer, normalised by area and donor concentration. A lower Papp goes with slow passage. Consider `CN(Cc1cnc2nc(N)nc(NC(=O)OCc3ccc(B(O)O)cc3)c2n1)c1ccc(C(=O)N[C@@H](CCC(=O)O)C(=O)O)cc1`, for which the half-life in data set [8] was 63.2 h; in [11] it was 3.4 h; in data set [19], above 24 h; in data set [22], 107 h; in data set [23] it was 16.4 h. In addition, the Activity result in data set [9] is reported as “Non-Toxic”; in data set [10], 17%; in data set [24], 7%; in data set [26], “Non-Toxic”. The selectivity ratio at 48 h in [12] and in [13] was 5 each time. In addition, the CLint scaled in data set [14] came to 1.8 mL/min/kg. Further, the concentration for half-maximal inhibition (IC50) was 192 nM in [15]; 194 nM in data set [1]; 62.9 nM in data set [21]; 156 nM in data set [2]; 40.3 nM in data set [3]; 203 nM in data set [4]. Besides, the t1/2 turned out to be 0.29 h in [16] and 16.1 h in data set [25]. Also, the outcome in [17] was Active. Moreover, the “fold change (FC)” value in data set [18] turned out to be 20. The Papp in data set [20] is below 1.5 ×10⁻⁶ cm/s.

Regarding `CN(Cc1cnc2nc(N)nc(N)c2n1)c1ccc(C(=O)N[C@@H](CCC(=O)O)C(=O)O)cc1` [METHOTREXATE], the Activity was 17% in data set [10] and 14% in [24]. Besides, the half-life in data set [11], in data set [19] and in data set [22] was above 24 h throughout. Besides, the CLint scaled in data set [14] is 1.5 mL/min/kg. The IC50 in [15] is 35 nM; in data set [1], 59.3 nM; in [21] it was 28.6 nM; in data set [2] it was 21 nM; in [3], 8.9 nM; in [4], 9.8 nM. Besides, in data set [27], the outcome was Active. The compound also showed a Papp in [20] below 1.5 ×10⁻⁶ cm/s.

As for `CN(Cc1cnc2nc(N)nc(NC(=O)OCc3ccccc3)c2n1)c1ccc(C(=O)N[C@@H](CCC(=O)O)C(=O)O)cc1`, the half-life in data set [11] was above 24 h. In addition, in data set [16], the t1/2 is above 24 h. Also, the Drug metabolism result in [28] is reported as “Not Active”. The Papp in data set [20] was below 1.5 ×10⁻⁶ cm/s. In addition, the IC50 in data set [21] and in [3] was above 1000 nM in each case.

In the case of `Nc1nc(N)c2nc(CN(Cc3ccc(B(O)O)cc3)c3ccc(C(=O)N[C@@H](CCC(=O)O)C(=O)O)cc3)cnc2n1`, the IC50 came out at 42.2 nM in data set [1], 19.2 nM in [2], 7.5 nM in [3] and 38.3 nM in [4]. The Activity entry in [29] and in data set [30] was “Non-Toxic” each time. In addition, the outcome in data set [31] was inactive.
